Results taken from publication PMC5388420 (Nucleic Acids Research, 2016).
Read-outs that look alike come from different tables or passages of the source.

How the values were obtained:
5΄ppp10L RNA hairpin = test: NADH coupled ATPase activity assay; type: biochemical; conditions: for K M,RNA / k cat: steady state ATPase activity; for K M,RNA: 5΄ppp10L
How it was run: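 Coupled NADH assay: 10 nM RIG-I in 25 mM MOPS pH 7.4, 150 mM NaCl, 5 mM DTT with 1 mM NADH, 100 U/ml lactate dehydrogenase, 500 U/ml pyruvate kinase and 2.5 mM PEP. The hairpin was added as a 12-point series (~0.5–500 nM, diluted in MES pH 6.0/EDTA) and incubated ≥2 h at RT. Reactions were started with 5 mM ATP/5 mM MgCl2, and NADH absorbance loss was followed for 10 min. Mean velocities were plotted against RNA concentration.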

[1] = tested on: IFN-β/FireflyLuc reporter in HEK 293T cells; test: IFN-β induction dual luciferase assay; type: cell-based; conditions: for Maximum IFN-β Production, 5΄OH10L: HEK 293T cells challenged with 5΄OH10L; for Maximum IFN-β Production, 5΄ppp10L: HEK 293T cells challenged with 5΄ppp10L; for Maximum IFN-β Production, PIC: HEK 293T cells challenged with poly(I:C); for Maximum IFN-β Production, Mock: HEK 293T cells, mock challenge (no exogenous RNA)
[2] = MANT-ATP binding by stopped flow fluorescence spectroscopy; conditions: for Kd: read-out: MANT-ATP binding Kd (calc., koff/kon)
[3] = biological target: FAM-labeled 10 base pair RNA hairpin (OH10L); test: Equilibrium fluorescent RNA binding assay; conditions: read-out: Equilibrium RNA binding Kd, OH10L
How it was run: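 Recombinant hRIG-I was expressed from pET-SUMO in E. coli Rosetta II (DE3) and purified by nickel, heparin and Superdex 200 chromatography. 6-FAM was attached via the amino-modified UUCG tetraloop, with 2 nM hairpin final. Buffer: 25 mM MOPS pH 7.4, 150 mM NaCl, 5 mM DTT, 0.01% Triton X-100. Protein was titrated over 12 points (1.5–1500 nM) and equilibrated 2 h at RT. Polarization was read at ex 485/em 528 (G = 0.87), 2 wells × 3 reads, and fit one-site total binding. Three experiments gave mean and SD.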

5΄ppp10L hairpin RNA [4] = conditions: presence of either ATPγS or ADP; ref [22]; cited from earlier work
5΄ppp10L hairpin RNA [5] = test: RNA dissociation rate constant measurements; type: binding
How it was run: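 RIG-I was pre-incubated equimolar with Cy3-labeled hairpin for 2–6 h at RT, then rapidly mixed with 100-fold excess unlabeled hairpin trap (2000 points). Nucleotide (3 mM ATPγS or ADP) plus MgCl2 was included with the trap. Excitation was 515 nm with emission ≥570 nm. 4–6 averaged traces were fit double-exponential for amplitudes and k1/k2.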

[6] = from 5΄ppp10L, nucleotide: ADP (3 mM)
[7] = from 5΄ppp10L, nucleotide: ATPγS (3 mM)
[8] = from 5΄ppp10L, nucleotide: None

| Molecule | K M,RNA (5΄ppp10L RNA hairpin) | k cat (5΄ppp10L RNA hairpin; stimulated by 5΄ppp10L) | Maximum IFN-β Production, 5΄OH10L [1] [Firefly Luc/Renilla Luc] | Maximum IFN-β Production, 5΄ppp10L [1] [Firefly Luc/Renilla Luc] | Maximum IFN-β Production, PIC [1] [Firefly Luc/Renilla Luc] | Maximum IFN-β Production, Mock [1] [Firefly Luc/Renilla Luc] | Kd ([2]; protein bound to OH10L) [µM] | Kd [3] [µM] | Kd ([2]; protein bound to 5΄ppp10L) [µM] | Amplitude of k 1 (5΄ppp10L hairpin RNA [5]; [7]) [%] | Amplitude of k 2 (5΄ppp10L hairpin RNA [5]; [7]) [%] | k 1 (RNA dissociation rate constant) (5΄ppp10L hairpin RNA [5]; [7]) | k 2 (RNA dissociation rate constant) (5΄ppp10L hairpin RNA [5]; [7]) | Amplitude of k 1 (5΄ppp10L hairpin RNA [5]; [8]) [%] | Amplitude of k 2 (5΄ppp10L hairpin RNA [5]; [8]) [%] | k 1 (RNA dissociation rate constant) (5΄ppp10L hairpin RNA [5]; [8]) | k 2 (RNA dissociation rate constant) (5΄ppp10L hairpin RNA [5]; [8]) | also measured |
| --- | --- | --- | --- | --- | --- | --- | --- | --- | --- | --- | --- | --- | --- | --- | --- | --- | --- | --- |
| WT RIG-I: Wild-type human RIG-I (hRIG-I), innate immune receptor and RNA-stimulated ATPase, recombinant or expressed from pUNO-hRIG-I (protein, UniProt O95786 1-925, looked up) Antiviral innate immune …: MTTEQRRSLQAFQDYIRKTLDPTYILSYMAPWFREEEVQYIQAEKNNKGPMEAATLFLKFLLELQEEGWFRGFLDALDHAGYSGLYEAIESWDFKKIEKLEEYRLLLKRLQPEFKTRIIPTDIISDLSECLINQECEEILQICSTKGMMAGAEKLVECLLRSDKENWPKTLKLALEKERNKFSELWIVEKGIKDVETEDLEDKMETSDIQIFYQEDPECQNLSENSCPPSEVSDTNLYSPFKPRNYQLELALPAMKGKNTIICAPTGCGKTFVSLLICEHHLKKFPQGQKGKVVFFANQIPVYEQQKSVFSKYFERHGYRVTGISGATAENVPVEQIVENNDIIILTPQILVNNLKKGTIPSLSIFTLMIFDECHNTSKQHPYNMIMFNYLDQKLGGSSGPLPQVIGLTASVGVGDAKNTDEALDYICKLCASLDASVIATVKHNLEELEQVVYKPQKFFRKVESRISDKFKYIIAQLMRDTESLAKRICKDLENLSQIQNREFGTQKYEQWIVTVQKACMVFQMPDKDEESRICKALFLYTSHLRKYNDALIISEHARMKDALDYLKDFFSNVRAAGFDEIEQDLTQRFEEKLQELESVSRDPSNENPKLEDLCFILQEEYHLNPETITILFVKTRALVDALKNWIEGNPKLSFLKPGILTGRGKTNQNTGMTLPAQKCILDAFKASGDHNILIATSVADEGIDIAQCNLVILYEYVGNVIKMIQTRGRGRARGSKCFLLTSNAGVIEKEQINMYKEKMMNDSILRLQTWDEAVFREKILHIQTHEKFIRDSQEKPKPVPDKENKKLLCRKCKALACYTADVRVIEECHYTVLGDAFKECFVSRPHPKPKQFSSFEKRAKIFCARQNCSHDWGIHVKYKTFEIPVIKIESFVVEDIATGVQTLYSKWKDFHFEKIPFDPAEMSK | 10.0 ± 1.0 nM | 18.2 ± 0.3 ATP/RIG-I•s | 3.8 ± 0.3 | 20.1 ± 1.7 | 59.2 ± 15 | 0.99 ± 0.4 | 136 ± 6 | 0.017 ± 0.001 |  |  |  |  |  |  |  |  |  | kcat (RNA-stimulated ATPase activity) (5΄ppp10L RNA hairpin; stimulated by 5΄ppp10L): 18.2 s⁻¹; increase in the rate of dissociation from 5΄ppp10L (5΄ppp10L hairpin RNA [4]): 5 fold |
| S411A: RIG-I variant with mutation S411A within conserved helicase Motif III; constitutively signaling (protein, UniProt O95786 1-925, looked up, variant S411A) Antiviral innate immune …: MTTEQRRSLQAFQDYIRKTLDPTYILSYMAPWFREEEVQYIQAEKNNKGPMEAATLFLKFLLELQEEGWFRGFLDALDHAGYSGLYEAIESWDFKKIEKLEEYRLLLKRLQPEFKTRIIPTDIISDLSECLINQECEEILQICSTKGMMAGAEKLVECLLRSDKENWPKTLKLALEKERNKFSELWIVEKGIKDVETEDLEDKMETSDIQIFYQEDPECQNLSENSCPPSEVSDTNLYSPFKPRNYQLELALPAMKGKNTIICAPTGCGKTFVSLLICEHHLKKFPQGQKGKVVFFANQIPVYEQQKSVFSKYFERHGYRVTGISGATAENVPVEQIVENNDIIILTPQILVNNLKKGTIPSLSIFTLMIFDECHNTSKQHPYNMIMFNYLDQKLGGSSGPLPQVIGLTAAVGVGDAKNTDEALDYICKLCASLDASVIATVKHNLEELEQVVYKPQKFFRKVESRISDKFKYIIAQLMRDTESLAKRICKDLENLSQIQNREFGTQKYEQWIVTVQKACMVFQMPDKDEESRICKALFLYTSHLRKYNDALIISEHARMKDALDYLKDFFSNVRAAGFDEIEQDLTQRFEEKLQELESVSRDPSNENPKLEDLCFILQEEYHLNPETITILFVKTRALVDALKNWIEGNPKLSFLKPGILTGRGKTNQNTGMTLPAQKCILDAFKASGDHNILIATSVADEGIDIAQCNLVILYEYVGNVIKMIQTRGRGRARGSKCFLLTSNAGVIEKEQINMYKEKMMNDSILRLQTWDEAVFREKILHIQTHEKFIRDSQEKPKPVPDKENKKLLCRKCKALACYTADVRVIEECHYTVLGDAFKECFVSRPHPKPKQFSSFEKRAKIFCARQNCSHDWGIHVKYKTFEIPVIKIESFVVEDIATGVQTLYSKWKDFHFEKIPFDPAEMSK | 5.0 ± 1 nM | 5.1 ± 0.4 ATP/RIG-I•s | 19.5 ± 3.8 | 56.6 ± 10.8 | 209.8 ± 17 | 3.5 ± 0.5 | 75 ± 5 | 0.023 ± 0.0018 | 82 ± 6 | 42 | 58 | 68 ± 0.9 × 10^−3 s^−1 | 2 ± 0.04 × 10^−3 s^−1 | 52 | 48 | 45 ± 0.2 × 10^−3 s^−1 | 4 ± 0.1 × 10^−3 s^−1 | greater affinity for MANT-ATP relative to WT ([2]; protein bound to OH10L): 2 fold; Amplitude of k 1 (5΄ppp10L hairpin RNA [5]; [6]): 62%; Amplitude of k 2 (5΄ppp10L hairpin RNA [5]; [6]): 38%; k 1 (RNA dissociation rate constant) (5΄ppp10L hairpin RNA [5]; [6]): 70 ± 0.9 × 10^−3 s^−1; k 2 (RNA dissociation rate constant) (5΄ppp10L hairpin RNA [5]; [6]): 6 ± 0.1 × 10^−3 s^−1; effect of nucleotide on the rate of dissociation from 5΄ppp10L (5΄ppp10L hairpin RNA [5]; saturating nucleotide (ATPγS, ADP)): did not significantly change |
| S411L: RIG-I Motif III variant, serine 411 mutated to leucine, annotated in tumor samples (protein, UniProt O95786 1-925, looked up, variant S411L) Antiviral innate immune …: MTTEQRRSLQAFQDYIRKTLDPTYILSYMAPWFREEEVQYIQAEKNNKGPMEAATLFLKFLLELQEEGWFRGFLDALDHAGYSGLYEAIESWDFKKIEKLEEYRLLLKRLQPEFKTRIIPTDIISDLSECLINQECEEILQICSTKGMMAGAEKLVECLLRSDKENWPKTLKLALEKERNKFSELWIVEKGIKDVETEDLEDKMETSDIQIFYQEDPECQNLSENSCPPSEVSDTNLYSPFKPRNYQLELALPAMKGKNTIICAPTGCGKTFVSLLICEHHLKKFPQGQKGKVVFFANQIPVYEQQKSVFSKYFERHGYRVTGISGATAENVPVEQIVENNDIIILTPQILVNNLKKGTIPSLSIFTLMIFDECHNTSKQHPYNMIMFNYLDQKLGGSSGPLPQVIGLTALVGVGDAKNTDEALDYICKLCASLDASVIATVKHNLEELEQVVYKPQKFFRKVESRISDKFKYIIAQLMRDTESLAKRICKDLENLSQIQNREFGTQKYEQWIVTVQKACMVFQMPDKDEESRICKALFLYTSHLRKYNDALIISEHARMKDALDYLKDFFSNVRAAGFDEIEQDLTQRFEEKLQELESVSRDPSNENPKLEDLCFILQEEYHLNPETITILFVKTRALVDALKNWIEGNPKLSFLKPGILTGRGKTNQNTGMTLPAQKCILDAFKASGDHNILIATSVADEGIDIAQCNLVILYEYVGNVIKMIQTRGRGRARGSKCFLLTSNAGVIEKEQINMYKEKMMNDSILRLQTWDEAVFREKILHIQTHEKFIRDSQEKPKPVPDKENKKLLCRKCKALACYTADVRVIEECHYTVLGDAFKECFVSRPHPKPKQFSSFEKRAKIFCARQNCSHDWGIHVKYKTFEIPVIKIESFVVEDIATGVQTLYSKWKDFHFEKIPFDPAEMSK | Inactive | Inactive |  | 7.8 ± 1.5 | 1.8 ± 0.4 | 0.2 ± 0.01 |  | 0.041 ± 0.0018 | 110 ± 8 | 81 | 19 | 210 ± 1 × 10^−3 s^−1 | 10 ± 0.1 × 10^−3 s^−1 | 52 | 48 | 27 ± 0.2 × 10^−3 s^−1 | 2 ± 0.04 × 10^−3 s^−1 | loss in IFN-β activation relative to WT ([1]; HEK 293T cells challenged by 5΄ppp10L): 3 fold; loss in IFN-β activation relative to WT ([1]; HEK 293T cells challenged by poly I:C): 31 fold; stimulation of koff^RNA by ATPγS (5΄ppp10L hairpin RNA [5]; from 5΄ppp10L): 7.8 fold |
